ChEMBL document CHEMBL4732262, “Identification of two novel thiophene analogues as inducers of autophagy mediated cell death in breast cancer cells” (Bioorg Med Chem, 2021)
Calls of active or inactive are those of the source. The rule behind the calls is not given here.

Tests used:
[1] = test system: MCF7; assay: Induction of autophagy in human MCF7 cells assessed as LC3-2 to LC3-1 protein ratio at 1.25 uM after 24 hrs by Western blot analysis (reference value: 0.22 to 0.8); assay type: functional
[2] = test system: MDA-MB-231; assay: Induction of apoptosis in human MDA-MB-231 cells assessed as reduction in size of cells at 2.5 uM by phase contrast microscopic method; assay type: functional, cell-based; settings: time 6-24 hrs, TDE = time-dependent effect
Summary of the method: (§1)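 ~5 × 10^4 cells in 6-well plates, either DMSO control or 2.5 µM. Morphology imaged at 0, 6, 12 and 24 h.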

[3] = test system: MCF7; assay: Induction of apoptosis in human MCF7 cells assessed as change in Bcl-2 protein expression at 2.5 uM after 24 hrs by Western blot analysis; assay type: functional, cell-based
Summary of the method: (§2)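 MCF7 or MDA-MB-231 cells given 2.5 µM or DMSO for 24 h, then lysed in RIPA buffer. Immunoblots probed overnight at 4 °C, followed by infrared-labelled secondary antibody for 1 h at 37 °C. Bands imaged and quantified densitometrically, with GAPDH as loading control. Representative of two independent experiments.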

[4] = test system: MCF7; assay: Induction of apoptosis in human MCF7 cells assessed as change in Bak1 protein expression at 2.5 uM after 24 hrs by Western blot analysis; assay type: functional, cell-based; summary of the method: as §2
[5] = test system: MDA-MB-231; assay: Induction of apoptosis in human MDA-MB-231 cells assessed as necrotic cells at 2.5 uM after 24 hrs by annexin V-FITC/Propidium iodide staining based flow cytometric analysis (reference value: 0.65%); assay type: functional
[6] = test system: MCF7; assay: Induction of apoptosis in human MCF7 cells assessed as early apoptotic cells at 2.5 uM after 24 hrs by annexin V-FITC/Propidium iodide staining based flow cytometric analysis (reference value: 3.94%); assay type: functional
[7] = test system: MCF7; assay: Cytotoxicity against human MCF7 cells assessed as reduction in cell viability after 24 hrs by MTT assay; assay type: functional, cell-based; settings: MCF7, 24 h
Summary of the method: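 Cells seeded ~5 × 10^3 per well in 96-well plates, exposed to 0–40 µM for 24 h. MTT added at 0.5 mg/ml for 3 h, formazan dissolved in DMSO, absorbance read at 540 nm. IC50 taken from plotted curves. Duplicate wells, two independent repeats. MCF7 grown in DMEM, MDA-MB-231 in RPMI, both with 10% FBS at 37 °C and 5% CO2.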

[8] = test system: MCF7; assay: Induction of apoptosis in human MCF7 cells assessed as increase in cell death at 2.5 uM after 24 hrs by EtBr/AO staining based fluorescence microscopic method relative to tanshinone-2A; assay type: functional
Summary of the method: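 MCF7 cells (~5 × 10^4 per well, on coverslips) were left untreated (DMSO control) or treated at 2.5 µM for 24 h. Cells were PBS-washed, stained with 1:1 EtBr/AO (0.4 mg/ml each), washed and mounted, then viewed by fluorescence microscopy (480 nm excitation, 515-530 nm barrier filter). 200 cells per sample were scored apoptotic, necrotic or viable; percentages were taken relative to live cells.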

[9] = test system: MCF7; assay: Induction of autophagy in human MCF7 cells assessed as increase in GABARAPL1 mRNA expression at 2.5 uM after 24 hrs by RT-PCR analysis; assay type: functional, cell-based
Summary of the method: (§3)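 MCF7 cells given 2.5 µM or DMSO for 24 h. Total RNA extracted with TRIzol and reverse-transcribed, then SYBR Green qPCR across 34 autophagy-regulatory genes (95 °C 10 min; 40 cycles of 95 °C 15 s and 60 °C 1 min). Relative expression by 2^-ΔΔCt against housekeeping genes and DMSO control, shown as log2. Two independent experiments.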

[10] = test system: MCF7; assay: Induction of autophagy in human MCF7 cells assessed as increase in GABARAPL2 mRNA expression at 2.5 uM after 24 hrs by RT-PCR analysis; assay type: functional, cell-based; summary of the method: as §3
[11] = test system: MCF7; assay: Induction of autophagy in human MCF7 cells expressing mCherry-tagged p62 assessed as reduction in p62 expression at 2.5 uM after 24 hrs by live-cell confocal microscopic analysis; assay type: functional, cell-based
Summary of the method: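 MCF7 cells were co-transfected with GFP-LC3 and mCherry-p62 constructs. 24 h later they were exposed to 2.5 µM compound, 50 µM chloroquine or DMSO for a further 24 h. Nuclei were stained with Hoechst 33342 and cells imaged by live-cell confocal microscopy. Two independent experiments.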

[12] = test system: MCF7; assay: Induction of autophagy in human MCF7 cells assessed as LC3-2 to LC3-1 protein ratio at 5 uM after 24 hrs by Western blot analysis (reference value: 0.22 to 0.8); assay type: functional
[13] = test system: MCF7; assay: Induction of apoptosis in human MCF7 cells assessed as increase in cleaved PARP level at 2.5 uM after r24 hrs by Western blot analysis; assay type: functional, cell-based; settings: time 24.0 hrs; summary of the method: as §2
[14] = test system: MCF7; assay: Induction of apoptosis in human MCF7 cells assessed as morphological changes at 2.5 uM after up to 24 hrs by phase contrast microscopic method; assay type: functional, cell-based; settings: time hrs <=24; summary of the method: as §1
[15] = test system: MDA-MB-231; assay: Induction of apoptosis in human MDA-MB-231 cells assessed as early apoptotic cells at 2.5 uM after 24 hrs by annexin V-FITC/Propidium iodide staining based flow cytometric analysis (reference value: 1.54%); assay type: functional
[16] = test system: MCF7; assay: Induction of apoptosis in human MCF7 cells assessed as change in Bcl-xL protein expression at 2.5 uM after 24 hrs by Western blot analysis; assay type: functional, cell-based; summary of the method: as §2
[17] = test system: MCF7; assay: Induction of autophagy in human MCF7 cells assessed as increase in PIK3CG mRNA expression at 2.5 uM after 24 hrs by RT-PCR analysis; assay type: functional, cell-based
Summary of the method: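 Total RNA was taken with TRIzol from MCF7 cells treated 24 h with 2.5 µM compound or DMSO, then reverse transcribed. SYBR Green qPCR ran 40 cycles of 95 °C 15 s / 60 °C 1 min. Relative expression was calculated by 2^-ΔΔCt against DMSO-treated cells, normalized to housekeeping genes (GAPDH, B2M and others). Samples run in duplicate, two independent experiments, values averaged.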

[18] = test system: MCF7; assay: Induction of apoptosis in human MCF7 cells assessed as increase in cleaved-PARP protein expression after 24 hrs by Western blot analysis; assay type: functional, cell-based; settings: dose 1.25-5 µM
[19] = test system: MCF7; assay: Induction of apoptosis in human MCF7 cells assessed as necrotic cells at 2.5 uM after 24 hrs by annexin V-FITC/Propidium iodide staining based flow cytometric analysis (reference value: 1.22%); assay type: functional
[20] = test system: MDA-MB-231; assay: Induction of apoptosis in human MDA-MB-231 cells at 2.5 uM after 24 hrs by annexin V-FITC/Propidium iodide staining based flow cytometric analysis relative to tanshinone-2A; assay type: functional
[21] = test system: MCF7; assay: Induction of autophagy in human MCF7 cells assessed as increase in GADD34 protein expression at 2.5 uM after 24 hrs by Western blot analysis; assay type: functional, cell-based; summary of the method: as §2
[22] = test system: MCF7; assay: Cytotoxicity against human MCF7 cells assessed as reduction in cell viability at 25 to 100 uM after 24 hrs in presence of chloroquine by MTT assay; assay type: functional, cell-based; settings: dose 25-100 µM
Summary of the method: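 ~0.5 × 10^5 cells per well in six-well plates given 2.5 µM test agent together with chloroquine at 25, 50 or 100 µM, 24 h at 37 °C in humidified CO2. Viability read by MTT. Duplicate assays from two independent experiments, shown with SD.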

[23] = test system: MCF7; assay: Induction of autophagy in human MCF7 cells assessed as increase in BAD mRNA expression at 2.5 uM after 24 hrs by RT-PCR analysis; assay type: functional, cell-based; summary of the method: as §3

| SMILES | Ratio [1] | Activity [2] | Activity [3] | Activity [4] | Activity [5] [%] | Activity [6] [%] | IC50 [7] [µM] | fold change (FC) [8] | Activity [9] | Activity [10] | Activity [11] | Ratio [12] | Activity [13] | Activity [14] | Activity [15] [%] | Activity [16] | Activity [17] | Activity [18] | Activity [19] [%] | fold change (FC) [20] | also measured |
| --- | --- | --- | --- | --- | --- | --- | --- | --- | --- | --- | --- | --- | --- | --- | --- | --- | --- | --- | --- | --- | --- |
| O=C1C(=O)c2ccsc2-c2ccccc21 | 10.2 | Tde | inactive | inactive | 43.5 | 17.9 | 1.95 | 2 | Active | Active | Active | 34.1 | Active | Active | 11.9 | inactive | Active | Dose-dependent effect | 37.7 | >=2 | Activity [21]: Active; Activity [22]: inactive; Activity [23]: Active |
| O=C1C(=O)c2sccc2-c2ccccc21 | 0.53 | Tde | inactive | inactive | 26.8 | 31.4 | 1.86 | 2 | Active | Active | Active | 11.4 | Active | Active | 24.7 | inactive | Active | Dose-dependent effect | 22.2 | >=2 | Activity [21]: Active; Activity [22]: inactive; Activity [23]: Active |
